According to ChEMBL document CHEMBL2385005, “Binding mechanism of the farnesoid X receptor marine antagonist suvanine reveals a strategy to forestall drug modulation on nuclear receptors. Design, synthesis, and biological evaluation of novel ligands” (J Med Chem, 2013):
Active and inactive are the calls of the source. No cut-off for these calls is given here.

What was measured:
[1] = target: T1, Bile acid receptor (Homo sapiens) (UniProt Q96RI1); experiment: Antagonist activity at FXR (unknown origin) expressed in human HepG2 cells co-expressing RXR assessed as inhibition of CDCA-induced SHP gene expression at 50 uM after 18 hrs by RT-PCR analysis; assay type: cell-based
T1 sequence (whole entry): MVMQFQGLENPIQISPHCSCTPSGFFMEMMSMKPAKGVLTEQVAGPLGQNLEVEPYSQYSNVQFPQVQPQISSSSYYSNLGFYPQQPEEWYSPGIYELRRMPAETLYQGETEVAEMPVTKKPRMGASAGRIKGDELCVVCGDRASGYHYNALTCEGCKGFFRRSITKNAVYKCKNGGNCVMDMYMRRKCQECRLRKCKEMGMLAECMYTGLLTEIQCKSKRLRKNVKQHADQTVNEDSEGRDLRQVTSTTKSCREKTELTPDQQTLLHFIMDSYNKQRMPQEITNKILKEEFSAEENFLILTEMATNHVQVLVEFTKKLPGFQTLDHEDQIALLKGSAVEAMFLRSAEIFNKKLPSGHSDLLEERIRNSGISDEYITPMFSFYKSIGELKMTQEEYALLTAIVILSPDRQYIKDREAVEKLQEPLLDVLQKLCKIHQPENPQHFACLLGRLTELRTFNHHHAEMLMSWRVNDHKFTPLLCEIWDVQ
Method in brief: (§1)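 HepG2 cells (1 × 10^6) were starved 24 h at 37 °C in E-MEM with 1% FBS. They were then primed 18 h with compound alone at 10 μM, or with 10 μM CDCA plus compound at 50 μM. Total RNA was extracted with TRIzol, DNase-treated and random-primed reverse-transcribed. 25 ng template was amplified by SYBR Green qPCR (0.2 μM primers, 40 cycles) in triplicate.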

[2] = target: T1, Bile acid receptor (Homo sapiens); experiment: Antagonist activity at FXR (unknown origin) expressed in human HepG2 cells co-expressing RXR assessed as inhibition of CDCA-induced transactivation at 50 uM after 18 hrs by luciferase reporter gene assay; assay type: cell-based
Method in brief: (§2)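 HepG2 cells (in MEM, 10% FBS, 37 °C) were plated at 1 × 10^5 cells/well. They were transfected with 150 ng pSG5-FXR, 150 ng pSG5-RXR, 200 ng pCMV-βgal and 500 ng p(hsp27)-TK-LUC (IR1 element). At 24 h they were stimulated 18 h with compound alone (10 μM, or 1–50 μM series) or with compound (50 μM, or 1–50 μM series) plus 10 μM CDCA. Luciferase was normalized to β-galactosidase activity.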

[3] = target: T1, Bile acid receptor (Homo sapiens); experiment: Antagonist activity at FXR (unknown origin) expressed in human HepG2 cells co-expressing RXR assessed as inhibition of CDCA-induced OSTalpha gene expression at 50 uM after 18 hrs by RT-PCR analysis; assay type: cell-based; method in brief: as §1
[4] = target: T2, Bile acid receptor (Homo sapiens, UniProt Q96RI1); experiment: (§3) Antagonist activity at FXR (unknown origin) expressed in human HepG2 cells co-expressing RXR assessed as inhibition of CDCA-induced transactivation after 18 hrs by luciferase reporter gene assay; assay type: cell-based; method in brief: as §2
T2 sequence (Q96RI1 whole entry): T1 sequence (whole entry)

[5] = target: T1, Bile acid receptor (Homo sapiens); experiment: as §3; assay type: cell-based; method in brief: as §2
[6] = target: T1, Bile acid receptor (Homo sapiens); experiment: Transactivation of FXR (unknown origin) expressed in human HepG2 cells co-expressing RXR assessed as beta-galactosidase activity at 10 uM after 18 hrs by luciferase reporter gene assay; assay type: cell-based; method in brief: as §2
[7] = target: Peroxisome proliferator-activated receptor gamma (Homo sapiens) (UniProt P37231); experiment: Agonist activity at PPARgamma LBD (unknown origin) transfected in human HepG2 cells co-expressing GAL4-DBD at 10 uM after 18 hrs by luciferase reporter gene assay
[8] = target: T1, Bile acid receptor (Homo sapiens); experiment: Antagonist activity at FXR (unknown origin) expressed in human HepG2 cells assessed as inhibition of 6-ECDCA-induced NCoR binding to chromatin at 15 uM after 18 hrs by chromatin immunoprecipitation assay; assay type: cell-based
Method in brief: (§4)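 HepG2 cells (10 × 10^6) were serum-starved 24 h, then treated 18 h with 6-ECDCA 5 μM alone or with compound 15 μM. Cells were crosslinked with 1% formaldehyde for 10 min and quenched with 125 mM glycine. Sonicated chromatin was immunoprecipitated overnight at 4 °C with anti-FXR, anti-Src1, anti-NCoR or IgG. OSTα promoter DNA was measured by qPCR as 2^−ΔΔCt versus input and unstimulated IgG.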

[9] = target: T3, Nuclear receptor subfamily 1 group I member 2 (Homo sapiens, UniProt O75469); experiment: Agonist activity at PXR (unknown origin) transfected in human HepG2 cells co-expressing RXR assessed as CYP3A4 expression at 10 uM after 18 hrs by luciferase reporter gene assay; conditions: hepg2, 18 h
T3 sequence (O75469 whole entry): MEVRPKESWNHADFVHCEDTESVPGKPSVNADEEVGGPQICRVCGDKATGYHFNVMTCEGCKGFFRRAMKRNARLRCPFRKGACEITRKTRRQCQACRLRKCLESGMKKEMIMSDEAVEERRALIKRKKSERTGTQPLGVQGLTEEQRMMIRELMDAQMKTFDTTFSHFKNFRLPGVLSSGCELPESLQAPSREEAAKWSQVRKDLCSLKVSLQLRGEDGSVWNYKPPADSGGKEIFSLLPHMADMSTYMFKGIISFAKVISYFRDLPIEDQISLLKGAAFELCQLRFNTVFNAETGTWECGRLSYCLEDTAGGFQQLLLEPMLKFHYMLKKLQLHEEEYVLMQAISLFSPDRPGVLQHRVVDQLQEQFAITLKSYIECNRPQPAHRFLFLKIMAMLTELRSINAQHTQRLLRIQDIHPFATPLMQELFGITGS

[10] = target: T1, Bile acid receptor (Homo sapiens); experiment: Antagonist activity at FXR (unknown origin) expressed in human HepG2 cells co-expressing RXR assessed as inhibition of CyP7alpha1 gene expression at 50 uM after 18 hrs by RT-PCR analysis; assay type: cell-based; method in brief: as §1
[11] = target: T1, Bile acid receptor (Homo sapiens); experiment: Antagonist activity at FXR (unknown origin) expressed in human HepG2 cells assessed as inhibition of 6-ECDCA-induced FXR/Src-1-mediated transcription activation complex formation at 15 uM after 18 hrs by chromatin immunoprecipitation assay; assay type: cell-based; method in brief: as §4
[12] = target: T4, Oxysterols receptor LXR-alpha (Homo sapiens) (UniProt Q13133); experiment: Agonist activity at LXRalpha LBD (unknown origin) transfected in human HepG2 cells co-expressing GAL4-DBD at 10 uM after 18 hrs by luciferase reporter gene assay; assay type: cell-based
T4 sequence (whole entry): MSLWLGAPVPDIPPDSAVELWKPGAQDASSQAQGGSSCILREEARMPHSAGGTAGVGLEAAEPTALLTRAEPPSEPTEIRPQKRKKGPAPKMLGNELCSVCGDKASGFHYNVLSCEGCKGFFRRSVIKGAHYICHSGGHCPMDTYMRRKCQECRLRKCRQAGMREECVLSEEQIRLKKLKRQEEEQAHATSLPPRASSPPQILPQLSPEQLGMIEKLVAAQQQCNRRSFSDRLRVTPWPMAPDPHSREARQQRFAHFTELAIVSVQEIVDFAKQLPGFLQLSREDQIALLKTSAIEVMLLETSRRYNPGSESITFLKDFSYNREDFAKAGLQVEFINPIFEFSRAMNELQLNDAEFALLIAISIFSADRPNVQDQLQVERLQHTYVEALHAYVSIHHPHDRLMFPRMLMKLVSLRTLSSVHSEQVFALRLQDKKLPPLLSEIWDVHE
Method in brief: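 HepG2 cells were transiently transfected with 500 ng p(UAS)5XTKLuc, 200 ng pCMV-β-galactosidase and a GAL4-DBD–LXRα LBD vector. At 48 h post-transfection they were stimulated 18 h with compound at 10 μM or the reference agonist. Luciferase was read. Data are mean ± SE of three experiments.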

[13] = target: T2, Bile acid receptor; experiment: Transactivation of FXR (unknown origin) expressed in human HepG2 cells co-expressing RXR assessed as beta-galactosidase activity after 18 hrs by luciferase reporter gene assay; assay type: cell-based; method in brief: as §2
[14] = target: T1, Bile acid receptor (Homo sapiens); experiment: Agonist activity FXR (unknown origin) expressed in human HepG2 cells co-expressing RXR assessed as effect on CyP7alpha1 mRNA level […] after 18 hrs by RT-PCR analysis; assay type: cell-based; method in brief: as §1
[15] = target: T1, Bile acid receptor (Homo sapiens); experiment: Transactivation of FXR (unknown origin) expressed in human HepG2 cells co-expressing RXR assessed as beta-galactosidase activity at 50 uM after 18 hrs by luciferase reporter gene assay; assay type: cell-based; method in brief: as §2
[16] = target: T1, Bile acid receptor (Homo sapiens); experiment: Agonist activity FXR (unknown origin) expressed in human HepG2 cells co-expressing RXR assessed as effect on SHP mRNA level at […] after 18 hrs by RT-PCR analysis; assay type: cell-based; method in brief: as §1
[17] = target: T1, Bile acid receptor (Homo sapiens); experiment: Agonist activity FXR (unknown origin) expressed in human HepG2 cells co-expressing RXR assessed as effect on OSTalpha mRNA level […] after 18 hrs by RT-PCR analysis; assay type: cell-based; method in brief: as §1
[18] = target: T1, Bile acid receptor (Homo sapiens); experiment: Transactivation of FXR (unknown origin) expressed in human HepG2 cells co-expressing RXR assessed as beta-galactosidase activity at 50 uM after 18 hrs by luciferase reporter gene assay relative to CDCA; assay type: cell-based; method in brief: as §2

Compound | inhibition [1] | inhibition [2] | inhibition [3] | EC50 [4] [µM] | Activity [7] | Activity [9] | Activity [12] | Activity [15] | further results
CC1(C)CCC[C@]2(C)C3CC[C@@]4(C=O)[C@@H]5OC(=O)C=C5CC[C@@H]4[C@@]3(C)CC[C@@H]12 (single isomer, unassigned) | Active | Active | Active | – | – | – | – | – | –
CC1(C)CCC[C@]2(C)[C@H]3CC/C(=C\OS(=O)(=O)[O-])[C@H](CCc4ccoc4)[C@@]3(C)CC[C@@H]12.[Na+] [SUVANINE'S SODIUM SALT] | Active | Active | Active | 24 | inactive | Active | inactive | – | inhibition [5]: Dose-dependent effect; Activity [6]: inactive; inhibition [8]: inactive; Activity [10]: Active; inhibition [11]: Active
COC(=O)CC[C@H]1C(=O)CC[C@H]2[C@]1(C)CC[C@H]1C(C)(C)CCC[C@]21C | Active | – | Active | – | – | – | – | – | –

Further lines, with some results ahead:

inhibition [1] | inhibition [2] | inhibition [3] | EC50 [4] [µM] | Activity [7] | Activity [9] | Activity [12] | Activity [15] | Compound | further results
Active | – | Active | 25 | inactive | Active | inactive | – | CC1(C)CCC[C@]2(C)[C@H]3CC[C@H](O)[C@H](CCc4ccoc4)[C@@]3(C)CC[C@@H]12 | –
– | – | – | – | inactive | Active | inactive | Active | CC1(C)CCC[C@]2(C)[C@H]3CC[C@@H](CCCO)[C@H](CCc4ccoc4)[C@@]3(C)CC[C@@H]12 | EC50 [13]: 30 µM; Activity [14]: Active; Activity [16]: Active; Activity [17]: Active; Efficacy [18]: 21.5%
– | – | – | – | – | – | – | Active | CC1(C)CCC[C@]2(C)[C@H]3CC[C@H](/C=C/C(=O)O)[C@H](CCc4ccoc4)[C@@]3(C)CC[C@@H]12 | –
